Experiments:
MT4 [1] = assay: 50% inhibition of MT-4 cell proliferation.; type: functional; conditions: Homo sapiens, read-out: CD50 (the source's name)
Outline: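 MT-4 cells in RPMI-1640 with 10% FBS, cultured 3 days with compound at 0.001-200 µg/mL, triplicate per dose. Cell concentration and viability measured by trypan blue dye exclusion, and CD50 calculated.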

MT4 [2] = assay: Ratio of CD50 to ID50 was determined; type: functional, Homo sapiens
[3] = Half life for hydrolysis of compound in phosphate buffer of pH 7.2 at 20 degree C; type: ADME
MT4 [4] = assay: 50% inhibition of HIV replication in MT-4 cells; type: functional; conditions: Homo sapiens, read-out: ID50 (the source's name)
Outline: (§1)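 HIV-1-infected MT-4 cells (MOI 0.2-0.5; cells at 2 × 10^6 cells/mL, viability >90%) in RPMI-1640 with 10% FBS, L-glutamine, gentamycin and lincomycin. Cultured 3 days with compound at 0.001-100 µg/mL, triplicate per dose. Replication measured as p24 antigen by immunoassay.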

MT4 [5] = assay: 90% inhibition of HIV replication in MT-4 cells; type: functional, Homo sapiens; outline: as §1
[6] = Half life for the hydrolysis of compound in human blood serum; type: ADME, cell-free, Plasma

SMILES	CC50 (MT4 [1])	IS (MT4 [2])	half-life [3]	IC50 (MT4 [4])	ID90 (MT4 [5])	half-life [6]
CCOP(=O)(OCC1OC(n2cc(C)c(=O)[nH]c2=O)CC1N=[N+]=[N-])C(=O)NCCc1ccccc1 (stereo not drawn)	177 µM	19711	10 h	0.009 µM		
CCOP(=O)(OCC1C=CC(n2cc(C)c(=O)[nH]c2=O)O1)C(=O)NCCc1ccccc1 (stereo not drawn)	66.9 µM	1555	> 20 h	0.043 µM		
CCOP(=O)(OCC1C=CC(n2cc(C)c(=O)[nH]c2=O)O1)C(=O)NC (stereo not drawn)	85.7 µM	6592	15 h	0.013 µM	0.27 µM	
CCOC(=O)CP(=O)(OCC)OCC1OC(n2cc(C)c(=O)[nH]c2=O)CC1N=[N+]=[N-] (stereo not drawn)	> 224 µM	>974		0.23 µM		
CCOC(=O)P(=O)(OCC)OCC1C=CC(n2cc(C)c(=O)[nH]c2=O)O1 (stereo not drawn)	136 µM	591	0.5 h	0.23 µM	21.7 µM	
CCOP(=O)(OCC1C=CC(n2cc(C)c(=O)[nH]c2=O)O1)C(N)=O (stereo not drawn)	214 µM	7143	7 h	0.03 µM	7.21 µM	0.35 h
CCOP(=O)(CC(N)=O)OCC1OC(n2cc(C)c(=O)[nH]c2=O)CC1N=[N+]=[N-] (stereo not drawn)	456 µM	1573	> 20 h	0.29 µM	1.68 µM	
CCOC(=O)CP(=O)(OCC1OC(n2cc(C)c(=O)[nH]c2=O)CC1N=[N+]=[N-])OC1CCCCC1 (stereo not drawn)	280 µM	700	> 8 h	0.4 µM	1.4 µM	
CCOC(=O)CP(=O)(OCC1C=CC(n2cc(C)c(=O)[nH]c2=O)O1)OC1CCCCC1 (stereo not drawn)	131 µM	<13		> 10 µM		
CCOC(=O)P(=O)(OCC)OCC1OC(n2cc(C)c(=O)[nH]c2=O)CC1N=[N+]=[N-] (stereo not drawn)	116 µM	16338	0.167 h	0.0071 µM	0.016 µM	
CCOP(=O)(OCC1OC(n2cc(C)c(=O)[nH]c2=O)CC1N=[N+]=[N-])C(N)=O (stereo not drawn)	249 µM	124300	2.5 h	0.002 µM	0.019 µM	0.117 h
CCOC(=O)CP(=O)(OCC)OCC1C=CC(n2cc(C)c(=O)[nH]c2=O)O1 (stereo not drawn)	136 µM	<13	> 8 h	> 10 µM		
CCOP(=O)(CC(N)=O)OCC1C=CC(n2cc(C)c(=O)[nH]c2=O)O1 (stereo not drawn)	268 µM	49.6	> 24 h	5.4 µM	18.8 µM	> 24 h
CCOP(=O)(OCC1OC(n2cc(C)c(=O)[nH]c2=O)CC1N=[N+]=[N-])C(=O)NC (stereo not drawn)	113 µM	470416	6 h	0.00024 µM	0.0072 µM	
Cc1cn([C@H]2C=C[C@@H](CO)O2)c(=O)[nH]c1=O [STAVUDINE]		1308		0.24 µM	23.8 µM	
Cc1cn([C@H]2C[C@H](N=[N+]=[N-])[C@@H](CO)O2)c(=O)[nH]c1=O [ZIDOVUDINE]	188 µM	11029		0.017 µM	0.75 µM	

Reference: ChEMBL document CHEMBL1149185, “Uncharged AZT and D4T derivatives of phosphonoformic and phosphonoacetic acids as anti-HIV pronucleosides” (J Med Chem, 2004)
